# Experimental data as given in ChEMBL document CHEMBL4689842, “EUbOPEN Chemogenomics Library wave 1” (2021).
# Tested on: HEK-293T
# Assay: Multiplex assay against HEK293T;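 on Population Tubulin-Different-Phenotype (%): share of the cells with healthy nuclei that show this phenotype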
# Format: toxicity, cell-based
# Conditions: human
# How it was run: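 Per cents of healthy-nucleus cells form the tubulin, mitochondrial-mass and membrane-permeability phenotype values. Live cells were stained at seeding with Hoechst33342, BioTracker Green Microtubule Cytoskeleton Dye, MitoTracker Red and Annexin V Alexa Fluor 680. After compound addition they were imaged on a CQ1 microscope at 37°C and 5% CO2, and CellPathfinder machine-learning gating split them into Hoechst high-intensity objects or normal cells, normal cells into healthy, pyknosed or fragmented nuclei, and pyknosed cells into mitotic or apoptotic.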
# [1] = 12 h, 1 µM, compound concentration 1 uM, replicate 1
# [2] = 12 h, 1 µM, compound concentration 1 uM, replicate 2
# [3] = 12 h, 10 µM, compound concentration 10 uM, replicate 1
# [4] = 12 h, 10 µM, compound concentration 10 uM, replicate 2
# [5] = 24 h, 1 µM, compound concentration 1 uM, replicate 1
# [6] = 24 h, 1 µM, compound concentration 1 uM, replicate 2
# [7] = 24 h, 10 µM, compound concentration 10 uM, replicate 1
# [8] = 24 h, 10 µM, compound concentration 10 uM, replicate 2
# [9] = 48 h, 1 µM, compound concentration 1 uM, replicate 1
# [10] = 48 h, 1 µM, compound concentration 1 uM, replicate 2
# [11] = 48 h, 10 µM, compound concentration 10 uM, replicate 1
# [12] = 48 h, 10 µM, compound concentration 10 uM, replicate 2
compound,measurement,setting,value
CN1C(=O)[C@@H](NC(=O)c2cc3ccccc3[nH]2)N=C(c2ccccc2)c2ccccc21 [DEVAZEPIDE],Population Apoptotic (%),[1],49%
same,Population Fragmented Nuclei (%),[1],9%
same,Population Healthy Nuclei (%),[1],38%
same,Population Hoechst High Intensity Objects (%),[1],11%
same,Population Membrane Permeable-Phenotype (%),[1],8%
same,Population Mitochondria Different-Phenotype (%),[1],73%
same,Population Mitotic Cells (%),[1],50%
same,Population Normal (%),[1],88%
same,Population Pyknosed Nuclei (%),[1],52%
same,Population Tubulin-Different-Phenotype (%),[1],50%
same,Total Cell Count,[1],314
same,Population Apoptotic (%),[2],12%
same,Population Fragmented Nuclei (%),[2],6%
same,Population Healthy Nuclei (%),[2],36%
same,Population Hoechst High Intensity Objects (%),[2],3%
same,Population Membrane Permeable-Phenotype (%),[2],9%
same,Population Mitochondria Different-Phenotype (%),[2],34%
same,Population Mitotic Cells (%),[2],87%
same,Population Normal (%),[2],96%
same,Population Pyknosed Nuclei (%),[2],56%
same,Population Tubulin-Different-Phenotype (%),[2],28%
same,Total Cell Count,[2],205
same,Population Apoptotic (%),[3],58%
same,Population Fragmented Nuclei (%),[3],11%
same,Population Healthy Nuclei (%),[3],24%
same,Population Hoechst High Intensity Objects (%),[3],15%
same,Population Membrane Permeable-Phenotype (%),[3],5%
same,Population Mitochondria Different-Phenotype (%),[3],88%
same,Population Mitotic Cells (%),[3],41%
same,Population Normal (%),[3],84%
same,Population Pyknosed Nuclei (%),[3],63%
same,Population Tubulin-Different-Phenotype (%),[3],76%
same,Total Cell Count,[3],287
same,Population Apoptotic (%),[4],25%
same,Population Fragmented Nuclei (%),[4],4%
same,Population Healthy Nuclei (%),[4],34%
same,Population Hoechst High Intensity Objects (%),[4],3%
same,Population Membrane Permeable-Phenotype (%),[4],15%
same,Population Mitochondria Different-Phenotype (%),[4],48%
same,Population Mitotic Cells (%),[4],74%
same,Population Normal (%),[4],96%
same,Population Pyknosed Nuclei (%),[4],60%
same,Population Tubulin-Different-Phenotype (%),[4],66%
same,Total Cell Count,[4],228
same,Population Apoptotic (%),[5],48%
same,Population Fragmented Nuclei (%),[5],11%
same,Population Healthy Nuclei (%),[5],36%
same,Population Hoechst High Intensity Objects (%),[5],13%
same,Population Membrane Permeable-Phenotype (%),[5],3%
same,Population Mitochondria Different-Phenotype (%),[5],67%
same,Population Mitotic Cells (%),[5],51%
same,Population Normal (%),[5],86%
same,Population Pyknosed Nuclei (%),[5],51%
same,Population Tubulin-Different-Phenotype (%),[5],52%
same,Total Cell Count,[5],327
same,Population Apoptotic (%),[6],14%
same,Population Fragmented Nuclei (%),[6],4%
same,Population Healthy Nuclei (%),[6],57%
same,Population Hoechst High Intensity Objects (%),[6],2%
same,Population Membrane Permeable-Phenotype (%),[6],15%
same,Population Mitochondria Different-Phenotype (%),[6],20%
same,Population Mitotic Cells (%),[6],85%
same,Population Normal (%),[6],97%
same,Population Pyknosed Nuclei (%),[6],37%
same,Population Tubulin-Different-Phenotype (%),[6],34%
same,Total Cell Count,[6],231
same,Population Apoptotic (%),[7],56%
same,Population Fragmented Nuclei (%),[7],16%
same,Population Healthy Nuclei (%),[7],15%
same,Population Hoechst High Intensity Objects (%),[7],17%
same,Population Membrane Permeable-Phenotype (%),[7],5%
same,Population Mitochondria Different-Phenotype (%),[7],91%
same,Population Mitotic Cells (%),[7],43%
same,Population Normal (%),[7],82%
same,Population Pyknosed Nuclei (%),[7],67%
same,Population Tubulin-Different-Phenotype (%),[7],91%
same,Total Cell Count,[7],284
same,Population Apoptotic (%),[8],41%
same,Population Fragmented Nuclei (%),[8],7%
same,Population Healthy Nuclei (%),[8],46%
same,Population Hoechst High Intensity Objects (%),[8],4%
same,Population Membrane Permeable-Phenotype (%),[8],15%
same,Population Mitochondria Different-Phenotype (%),[8],47%
same,Population Mitotic Cells (%),[8],58%
same,Population Normal (%),[8],95%
same,Population Pyknosed Nuclei (%),[8],46%
same,Population Tubulin-Different-Phenotype (%),[8],74%
same,Total Cell Count,[8],245
same,Population Apoptotic (%),[9],50%
same,Population Fragmented Nuclei (%),[9],15%
same,Population Healthy Nuclei (%),[9],28%
same,Population Hoechst High Intensity Objects (%),[9],16%
same,Population Membrane Permeable-Phenotype (%),[9],6%
same,Population Mitochondria Different-Phenotype (%),[9],48%
same,Population Mitotic Cells (%),[9],50%
same,Population Normal (%),[9],83%
same,Population Pyknosed Nuclei (%),[9],55%
same,Population Tubulin-Different-Phenotype (%),[9],41%
same,Total Cell Count,[9],356
same,Population Apoptotic (%),[10],9%
same,Population Fragmented Nuclei (%),[10],5%
same,Population Healthy Nuclei (%),[10],74%
same,Population Hoechst High Intensity Objects (%),[10],4%
same,Population Membrane Permeable-Phenotype (%),[10],7%
same,Population Mitochondria Different-Phenotype (%),[10],11%
same,Population Mitotic Cells (%),[10],90%
same,Population Normal (%),[10],95%
same,Population Pyknosed Nuclei (%),[10],20%
same,Population Tubulin-Different-Phenotype (%),[10],34%
same,Total Cell Count,[10],361
same,Population Apoptotic (%),[11],66%
same,Population Fragmented Nuclei (%),[11],24%
same,Population Healthy Nuclei (%),[11],6%
same,Population Hoechst High Intensity Objects (%),[11],22%
same,Population Membrane Permeable-Phenotype (%),[11],7%
same,Population Mitochondria Different-Phenotype (%),[11],100%
same,Population Mitotic Cells (%),[11],33%
same,Population Normal (%),[11],77%
same,Population Pyknosed Nuclei (%),[11],69%
same,Population Tubulin-Different-Phenotype (%),[11],84%
same,Total Cell Count,[11],276
same,Population Apoptotic (%),[12],63%
same,Population Fragmented Nuclei (%),[12],12%
same,Population Healthy Nuclei (%),[12],44%
same,Population Hoechst High Intensity Objects (%),[12],5%
same,Population Membrane Permeable-Phenotype (%),[12],22%
same,Population Mitochondria Different-Phenotype (%),[12],41%
same,Population Mitotic Cells (%),[12],36%
same,Population Normal (%),[12],94%
same,Population Pyknosed Nuclei (%),[12],43%
same,Population Tubulin-Different-Phenotype (%),[12],64%
same,Total Cell Count,[12],237
